Source: PubChem BioAssay AID488779 (The Scripps Research Institute Molecular Screening Center, 2010)
Calls of active or inactive are those of the source.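 The calls were made as follows: active = SF-1 luciferase reporter signal in cells inhibited by more than 25%; inactive = the rest.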

Molecular target: Steroidogenic factor 1 (Homo sapiens) (UniProt Q13285)
Assay: nuclear receptor SF-1 transcriptional inhibitors – cell-based, luminescence, powder samples, single concentration, selectivity assay for LRH1 inverse agonist project, confirmation (AID 488779)
Conditions: HEK293T SF-1 5xSFRE luciferase reporter, 20 h; at 5 µM; active compounds read high
In short: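 Measured by: luminescent luciferase readout / Material: HEK293T cells with SF-1 and SFRE-luciferase reporter / Times: 20 h compound exposure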

Sequence of Steroidogenic factor 1 (Homo sapiens) (Q13285 whole entry, looked up): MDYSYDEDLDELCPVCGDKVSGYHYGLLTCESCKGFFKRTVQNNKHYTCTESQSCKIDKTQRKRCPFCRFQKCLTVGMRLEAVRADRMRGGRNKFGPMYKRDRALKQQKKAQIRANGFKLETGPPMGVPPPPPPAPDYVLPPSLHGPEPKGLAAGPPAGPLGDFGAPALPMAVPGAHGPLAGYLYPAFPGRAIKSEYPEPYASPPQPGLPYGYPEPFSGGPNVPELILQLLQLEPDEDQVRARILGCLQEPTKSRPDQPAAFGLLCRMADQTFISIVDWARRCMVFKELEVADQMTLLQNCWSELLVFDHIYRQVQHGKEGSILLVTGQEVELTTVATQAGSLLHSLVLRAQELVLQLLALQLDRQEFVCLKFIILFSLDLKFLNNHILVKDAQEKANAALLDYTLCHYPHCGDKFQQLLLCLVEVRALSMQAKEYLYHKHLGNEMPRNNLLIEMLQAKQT

| inhibition | Compound |
| --- | --- |
| -3% (inactive) | O=c1cc(N2CCN(c3cccc(Cl)n3)CC2)[nH]c(=O)n1C1CCCCC1 |
| -8% (inactive) | O=c1cc(N2CCN(C(c3ccccc3)c3ccccc3)CC2)[nH]c(=O)n1C1CCCCC1 |
| -19% (inactive) | O=c1cc(N2CCN(c3ccccc3Cl)CC2)[nH]c(=O)n1C1CCCCC1 |
| 27% | CCn1c(=O)cc(N2CCN(Cc3ccccc3)CC2)[nH]c1=O |
| 2% (inactive) | O=c1cc(N2CCN(c3cccc(Cl)c3)CC2)[nH]c(=O)[nH]1 |
| 7% (inactive) | CCn1c(=O)cc(N2CCN(c3ccccc3)CC2)[nH]c1=O |
| 1% (inactive) | O=c1cc(N2CCN(c3ccc(C(F)(F)F)cc3)CC2)[nH]c(=O)n1C1CCCCC1 |
| 0% (inactive) | O=c1cc(N2CCOCC2)[nH]c(=O)n1C1CCCCC1 |
| -83% (inactive) | O=c1cc(N2CCN(c3cc(C(F)(F)F)ccn3)CC2)[nH]c(=O)n1C1CCCCC1 |
| -9% (inactive) | O=c1cc(N2CCN(c3cc(Cl)cc(Cl)c3)CC2)[nH]c(=O)n1C1CCCCC1 |
| 13% (inactive) | O=c1cc(N2CCN(c3ncccc3Cl)CC2)[nH]c(=O)n1C1CCCCC1 |
| 11% (inactive) | O=c1cc(N2CCN(c3ccnc4cc(Cl)ccc34)CC2)[nH]c(=O)n1C1CCCCC1 |
| -112% (inactive) | O=c1cc(N2CCN(c3cccc(F)c3)CC2)[nH]c(=O)n1C1CCCCC1 |
| -95% (inactive) | CC(C)Cn1c(=O)cc(N2CCN(c3cccc(C(F)(F)F)c3)CC2)[nH]c1=O |
| -4% (inactive) | Cc1cc(C)cc(N2CCN(c3cc(=O)n(C4CCCCC4)c(=O)[nH]3)CC2)c1 |
| 5% (inactive) | O=c1cc(N2CCN(c3cccc(Cl)c3)CC2)[nH]c(=O)n1C1CCCCC1 |
| 23% (inactive) | O=c1cc(N2CCCCC2)[nH]c(=O)n1C1CCCCC1 |
| -81% (inactive) | CCn1c(=O)cc(N2CCN(c3cccc(C(F)(F)F)c3)CC2)[nH]c1=O |
| 7% (inactive) | Cc1ccc(C)n1CCN1CCN(c2cc(=O)n(C3CCCCC3)c(=O)[nH]2)CC1 |
| -3% (inactive) | O=c1cc(N2CCN(c3cccc(C(F)(F)F)c3)CC2)[nH]c(=O)n1-c1ccccc1 |

| inhibition | Compound |
| --- | --- |
| 9% (inactive) | O=c1cc(N2CCN(CCN3CCOCC3)CC2)[nH]c(=O)n1C1CCCCC1 |
| -1% (inactive) | O=c1cc(N2CCN(c3cccc(C(F)(F)F)c3)CC2)[nH]c(=O)n1C1CCCCC1 |
| 0% (inactive) | CC1CCN(c2cc(=O)n(Cc3ccc(F)cc3)c(=O)[nH]2)CC1 |
| -13% (inactive) | C=CCN1CCN(c2cc(=O)n(C3CCCCC3)c(=O)[nH]2)CC1 |
| -18% (inactive) | O=c1cc(N2CCN(c3ccccc3)CC2)[nH]c(=O)n1Cc1ccc(F)cc1 |
| 5% (inactive) | O=c1cc(N2CCN(c3ncccc3C(F)(F)F)CC2)[nH]c(=O)n1C1CCCCC1 |
| 23% (inactive) | O=c1cc(N2CCc3ccccc32)[nH]c(=O)n1C1CCCCC1 |
| 2% (inactive) | O=C(c1ccccc1)N1CCN(c2cc(=O)n(C3CCCCC3)c(=O)[nH]2)CC1 |
| 5% (inactive) | O=c1cc(N2CCN(c3ccccc3C(F)(F)F)CC2)[nH]c(=O)n1C1CCCCC1 |
| 3% (inactive) | O=c1cc(N2CCN(c3cccc(C(F)(F)F)c3)CC2)n(Cc2ccccc2)c(=O)n1C1CCCCC1 |
| 9% (inactive) | O=c1cc(N2CCC(Cc3ccccc3)CC2)[nH]c(=O)n1C1CCCCC1 |
| 9% (inactive) | O=c1cc(N2CCN(c3cccc(C(F)(F)F)n3)CC2)[nH]c(=O)n1C1CCCCC1 |
| 5% (inactive) | CCN1CCN(c2cc(=O)n(C3CCCCC3)c(=O)[nH]2)CC1 |
| -2% (inactive) | O=c1cc(N2CCN(c3ccc(F)cc3)CC2)[nH]c(=O)n1C1CCCCC1 |
| 5% (inactive) | O=c1cc(N2CCCC2)[nH]c(=O)n1C1CCCCC1 |
| 1% (inactive) | O=c1cc(N2CCN(c3cccc(C(F)(F)F)c3)CC2)[nH]c(=O)n1Cc1ccccc1 |
| -49% (inactive) | O=c1cc(N2CCN(c3ccc(F)cc3F)CC2)[nH]c(=O)n1C1CCCCC1 |
| 24% | O=c1cc(N2CCN(Cc3ccc4c(c3)OCO4)CC2)[nH]c(=O)n1C1CCCCC1 |
| 1% (inactive) | O=c1cc(N2CCN(c3nc(-c4ccccc4)ns3)CC2)[nH]c(=O)n1C1CCCCC1 |
| 9% (inactive) | O=c1cc(N2CCN(C3CCCCC3)CC2)[nH]c(=O)n1C1CCCCC1 |

| inhibition | Compound |
| --- | --- |
| 10% (inactive) | CCn1c(=O)cc(N2CCN(c3ccc(F)cc3)CC2)[nH]c1=O |
| 6% (inactive) | COC(=O)C1CCN(c2cc(=O)n(C3CCCCC3)c(=O)[nH]2)CC1 |
| -24% (inactive) | C=CCn1c(N2CCN(c3cccc(C(F)(F)F)c3)CC2)cc(=O)n(C2CCCCC2)c1=O |
| -4% (inactive) | O=c1cc(N2CCN(Cc3ccc(Cl)cc3)CC2)[nH]c(=O)n1C1CCCCC1 |
| -23% (inactive) | O=c1cc(N2CCN(c3cccc(Br)c3)CC2)[nH]c(=O)n1C1CCCCC1 |
| -164% (inactive) | C=CCn1c(=O)cc(N2CCN(c3cccc(C(F)(F)F)c3)CC2)[nH]c1=O |
| -7% (inactive) | O=c1cc(N2CCN(c3ccccn3)CC2)[nH]c(=O)n1C1CCCCC1 |
| -10% (inactive) | CCn1c(=O)cc(N2CCN(c3cccc(Cl)c3)CC2)[nH]c1=O |
| 3% (inactive) | O=c1cc(N2CCN(c3cccc(Cl)c3Cl)CC2)[nH]c(=O)n1C1CCCCC1 |
| 6% (inactive) | O=C(c1ccco1)N1CCN(c2cc(=O)n(C3CCCCC3)c(=O)[nH]2)CC1 |
| -12% (inactive) | Cc1ccc(Cl)cc1N1CCN(c2cc(=O)n(C3CCCCC3)c(=O)[nH]2)CC1 |
| -5% (inactive) | CC1CCN(c2cc(=O)n(C3CCCCC3)c(=O)[nH]2)CC1 |
| -2% (inactive) | Cn1c(=O)cc(N2CCN(c3ccc(F)cc3)CC2)[nH]c1=O |
| 5% (inactive) | COc1ccc(N2CCN(c3cc(=O)n(C4CCCCC4)c(=O)[nH]3)CC2)cc1 |
| 30% | CCn1c(=O)cc(N2CCN(C(=O)c3ccco3)CC2)[nH]c1=O |
| -14% (inactive) | O=c1cc(N2CCN(c3nccc4occc34)CC2)[nH]c(=O)n1C1CCCCC1 |
| 19% (inactive) | CCOC(=O)N1CCN(c2cc(=O)n(C3CCCCC3)c(=O)[nH]2)CC1 |
| -3% (inactive) | O=c1cc(N2CCN(c3ccccc3)CC2)[nH]c(=O)n1C1CCCCC1 |
| 4% (inactive) | N#CCn1c(N2CCN(c3cccc(C(F)(F)F)c3)CC2)cc(=O)n(C2CCCCC2)c1=O |
| -2% (inactive) | Cn1c(=O)cc(N2CCN(c3cccc(Cl)c3)CC2)[nH]c1=O |
